According to ChEMBL document CHEMBL1909567, “Synthesis and structure-activity relationship studies in translocator protein ligands based on a pyrazolo[3,4-b]quinoline scaffold” (J Med Chem, 2011):

Key:
Translocator protein = Translocator protein (Rattus norvegicus, UniProt P16257); test: Displacement of [3H]PK11195 from TSPO in Sprague-Dawley rat brain homogenates after 90 mins by liquid scintillation spectrometry; type: tissue-based
Rattus norvegicus [1] = test: Antinociceptive activity in rat peripheral mononeuropathy model assessed as decrease in right paw pressure at 5 mg/kg, po after 30 mins by analgesimetry (reference value: 31.3 +/- 2.8 g); type: functional
Rattus norvegicus [2] = test: Antinociceptive activity in rat peripheral mononeuropathy model assessed as decrease in left paw pressure at 50 mg/kg, po after 45 mins by analgesimetry (reference value: 63.0 +/- 2.4 g); type: functional
Rattus norvegicus [3] = test: Antinociceptive activity in rat peripheral mononeuropathy model assessed as decrease in left paw pressure at 5 mg/kg, po after 15 mins by analgesimetry (reference value: 63.5 +/- 2.8 g); type: functional
Rattus norvegicus [4] = test: Antinociceptive activity in rat peripheral mononeuropathy model assessed as decrease in right paw pressure at 50 mg/kg, po after 15 mins by analgesimetry (reference value: 34.8 +/- 3.7 g); type: functional
Rattus norvegicus [5] = test: Antinociceptive activity in rat peripheral mononeuropathy model assessed as decrease in left paw pressure at 5 mg/kg, po after 30 mins by analgesimetry (reference value: 59.65 +/- 2.6 g); type: functional
Rattus norvegicus [6] = test: Antinociceptive activity in rat peripheral mononeuropathy model assessed as decrease in right paw pressure at 5 mg/kg, po after 45 mins by analgesimetry (reference value: 32.9 +/- 2.6 g); type: functional
Rattus norvegicus [7] = test: Antinociceptive activity in rat peripheral mononeuropathy model assessed as decrease in left paw pressure at 50 mg/kg, po after 15 mins by analgesimetry (reference value: 63.5 +/- 2.8 g); type: functional
Mus musculus [8] = test: Antianxiety activity in mouse assessed as increase in time spent in illuminated area at 30 mg/kg, po after 30 mins by light/dark box test (reference value: 116.4 +/- 7.5 sec); type: functional
Procedure, shortened: (§1)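 Male mice, housed 15 per cage, placed in the test room 24 h before testing for acclimatization. Drugs were given po in 1% carboxymethylcellulose at 10 mL/kg, 30 min before the light/dark box test. Time spent in the light box (s) was recorded. Values are mean ± SEM of at least 8 mice per group. ANOVA with Fisher's PLSD was used against vehicle.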

Mus musculus [9] = test: Antianxiety activity in mouse assessed as increase in time spent in illuminated area at 3 mg/kg, po after 30 mins by light/dark box test (reference value: 116.4 +/- 7.5 sec); type: functional; procedure, shortened: as §1
Rattus norvegicus [10] = test: Antinociceptive activity in rat peripheral mononeuropathy model assessed as decrease in right paw pressure at 50 mg/kg, po after 45 mins by analgesimetry (reference value: 32.9 +/- 2.6 g); type: functional
Rattus norvegicus [11] = test: Antinociceptive activity in rat peripheral mononeuropathy model assessed as decrease in left paw pressure at 5 mg/kg, po after 45 mins by analgesimetry (reference value: 63.0 +/- 2.4 g); type: functional
Mus musculus [12] = test: Antianxiety activity in mouse assessed as increase in time spent in illuminated area at 10 mg/kg, po after 30 mins by light/dark box test (reference value: 116.4 +/- 7.5 sec); type: functional; procedure, shortened: as §1
Rattus norvegicus [13] = test: Antinociceptive activity in rat peripheral mononeuropathy model assessed as decrease in right paw pressure at 50 mg/kg, po after 30 mins by analgesimetry (reference value: 31.3 +/- 2.8 g); type: functional
Rattus norvegicus [14] = test: Antinociceptive activity in rat peripheral mononeuropathy model assessed as decrease in left paw pressure at 50 mg/kg, po after 30 mins by analgesimetry (reference value: 59.65 +/- 2.6 g); type: functional
Rattus norvegicus [15] = test: Antinociceptive activity in rat peripheral mononeuropathy model assessed as decrease in right paw pressure at 5 mg/kg, po after 15 mins by analgesimetry (reference value: 34.8 +/- 3.7 g); type: functional
Mus musculus [16] = test: Antianxiety activity in mouse assessed as increase in time spent in illuminated area at 1 mg/kg, po by light/dark box test (reference value: 116.4 +/- 7.5 sec); type: functional; procedure, shortened: as §1

Chain of Translocator protein (P16257 whole entry, looked up): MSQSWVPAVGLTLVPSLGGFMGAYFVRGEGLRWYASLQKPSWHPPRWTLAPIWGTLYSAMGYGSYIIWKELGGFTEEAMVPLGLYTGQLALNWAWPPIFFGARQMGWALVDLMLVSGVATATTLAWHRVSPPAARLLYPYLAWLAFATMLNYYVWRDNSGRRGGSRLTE

Compound `CCCCN(C)C(=O)Cn1c2nc3ccccc3c(C)c2c(=O)n1-c1ccccc1` has an IC50 (Translocator protein) of 65 nM.
With `CCN(CC)C(=O)Cn1c2nc3ccccc3c(C)c2c(=O)n1-c1ccccc1` the IC50 (Translocator protein) was 180 nM.
`Cc1c2ccccc2nc2c1c(=O)n(-c1ccccc1)n2CC(=O)N(C(C)C)C(C)C` gave an IC50 (Translocator protein) of 1390 nM.
With `CCCN(CCC)C(=O)Cn1c2nc3ccccc3c(C)c2c(=O)n1-c1ccccc1` the IC50 (Translocator protein) was 90 nM.
Work on `CCCCN(CCCC)C(=O)Cn1c2nc3ccccc3c(C)c2c(=O)n1-c1ccccc1` yielded an IC50 (Translocator protein) of 152 nM.
`Cc1c2ccccc2nc2c1c(=O)n(-c1ccccc1)n2CC(=O)N(C)c1ccccc1` gave an IC50 (Translocator protein) of 117 nM.
`Cc1c2ccccc2nc2c1c(=O)n(-c1ccccc1)n2CC(=O)N(C)c1ccc(Cl)cc1` showed an Activity (Rattus norvegicus [1]) of 35.9 g, an Activity (Rattus norvegicus [2]) of 59 g and an Activity (Rattus norvegicus [3]) of 57.8 g. It also gave an Activity (Rattus norvegicus [4]) of 48.1 g, an Activity (Rattus norvegicus [5]) of 63.6 g and an Activity (Rattus norvegicus [6]) of 33.4 g. It also gave an Activity (Rattus norvegicus [7]) of 61 g, an IC50 (Translocator protein) of 1.8 nM and a Time (Mus musculus [8]) of 107.6 s. It also gave a Time (Mus musculus [9]) of 103.8 s, an Activity (Rattus norvegicus [10]) of 37 g and an Activity (Rattus norvegicus [11]) of 61.4 g. For the same compound, the Time (Mus musculus [12]) was 112.3 s, the Activity (Rattus norvegicus [13]) was 44 g and the Activity (Rattus norvegicus [14]) was 58 g. It also gave an Activity (Rattus norvegicus [15]) of 39.2 g.
`COc1ccc(N(C)C(=O)Cn2c3nc4ccccc4c(C)c3c(=O)n2-c2ccccc2)cc1` gave an IC50 (Translocator protein) of 17 nM.
For `Cc1c2ccccc2nc2c1c(=O)n(-c1ccccc1)n2CC(=O)N(C)Cc1ccccc1`, the IC50 (Translocator protein) was 881 nM.
For `CCN(Cc1ccccc1)C(=O)Cn1c2nc3ccccc3c(C)c2c(=O)n1-c1ccccc1`, the IC50 (Translocator protein) was 220 nM.
Compound `Cc1c2ccccc2nc2c1c(=O)n(-c1ccccc1)n2CC(=O)N(Cc1ccccc1)C(C)C` has an IC50 (Translocator protein) of 304 nM.
For `CCCCN(Cc1ccccc1)C(=O)Cn1c2nc3ccccc3c(C)c2c(=O)n1-c1ccccc1`, the IC50 (Translocator protein) was 697 nM.
In the case of `Cc1c2ccccc2nc2c1c(=O)n(-c1ccccc1)n2CC(=O)N(Cc1ccccc1)Cc1ccccc1`, the IC50 (Translocator protein) is reported as 3460 nM.
In the case of `CCCCN(C)C(=O)Cn1c2nc3ccccc3c(C)c2c(=O)n1-c1ccc(F)cc1`, the IC50 (Translocator protein) is reported as 110 nM.
Work on `CCN(CC)C(=O)Cn1c2nc3ccccc3c(C)c2c(=O)n1-c1ccc(F)cc1` yielded an IC50 (Translocator protein) of 2270 nM.
Compound `CCCN(CCC)C(=O)Cn1c2nc3ccccc3c(C)c2c(=O)n1-c1ccc(F)cc1` has an IC50 (Translocator protein) of 87 nM.
Compound `Cc1c2ccccc2nc2c1c(=O)n(-c1ccc(F)cc1)n2CC(=O)N(C)c1ccc(Cl)cc1` has an Activity (Rattus norvegicus [1]) of 36.4 g, an Activity (Rattus norvegicus [2]) of 63.1 g and an Activity (Rattus norvegicus [3]) of 58.7 g. For the same compound, the Activity (Rattus norvegicus [4]) was 49.4 g, the Activity (Rattus norvegicus [5]) was 57.7 g and the Activity (Rattus norvegicus [6]) was 36.3 g. The Activity (Rattus norvegicus [7]) was 60.7 g, the IC50 (Translocator protein) was 6.8 nM and the Time (Mus musculus [8]) was 111.3 s. For the same compound, the Time (Mus musculus [9]) was 106.8 s, the Activity (Rattus norvegicus [10]) was 36.3 g and the Activity (Rattus norvegicus [11]) was 64.1 g. The Time (Mus musculus [12]) was 117.5 s, the Activity (Rattus norvegicus [13]) was 47.2 g and the Activity (Rattus norvegicus [14]) was 59.3 g. The Activity (Rattus norvegicus [15]) was 35.6 g.
For `CCCCN(C)C(=O)Cn1c2nc3ccccc3c(C)c2c(=O)n1-c1ccc(Cl)cc1`, the IC50 (Translocator protein) was 144 nM.
`CCCN(CCC)C(=O)Cn1c2nc3ccccc3c(C)c2c(=O)n1-c1ccc(Cl)cc1` gave an IC50 (Translocator protein) of 90 nM.
With `Cc1c2ccccc2nc2c1c(=O)n(-c1ccc(Cl)cc1)n2CC(=O)N(C)c1ccc(Cl)cc1` the Activity (Rattus norvegicus [1]) was 35.8 g, the Activity (Rattus norvegicus [2]) was 64.8 g and the Activity (Rattus norvegicus [3]) was 61.4 g. The Activity (Rattus norvegicus [4]) was 56.3 g, the Activity (Rattus norvegicus [5]) was 58.4 g and the Activity (Rattus norvegicus [6]) was 32.7 g. The Activity (Rattus norvegicus [7]) was 62.2 g, the IC50 (Translocator protein) was 16 nM and the Time (Mus musculus [9]) was 135.2 s. It also gave an Activity (Rattus norvegicus [10]) of 42.5 g, an Activity (Rattus norvegicus [11]) of 63.8 g and a Time (Mus musculus [16]) of 108.9 s. It also gave a Time (Mus musculus [12]) of 169 s, an Activity (Rattus norvegicus [13]) of 49.4 g and an Activity (Rattus norvegicus [14]) of 61.8 g. The Activity (Rattus norvegicus [15]) was 44.8 g.
For `CCCCN(C)C(=O)Cn1c2nn(-c3ccccc3)c(=O)c-2c(C)c2ccccc21`, the IC50 (Translocator protein) was 0.14 nM, the Time (Mus musculus [9]) was 117.4 s and the Time (Mus musculus [16]) was 103.7 s. The Time (Mus musculus [12]) was 151.5 s.
With `CCN(CC)C(=O)Cn1c2nn(-c3ccccc3)c(=O)c-2c(C)c2ccccc21` the IC50 (Translocator protein) was 0.83 nM.
Compound `CCCCN(CCCC)C(=O)Cn1c2nn(-c3ccccc3)c(=O)c-2c(C)c2ccccc21` has an IC50 (Translocator protein) of 0.34 nM.
In the case of `Cc1c2c(=O)n(-c3ccccc3)nc-2n(CC(=O)N(C)c2ccc(Cl)cc2)c2ccccc12`, the IC50 (Translocator protein) is reported as 0.13 nM.
With `CCCCN(C)C(=O)Cn1c2nn(-c3ccc(F)cc3)c(=O)c-2c(C)c2ccccc21` the IC50 (Translocator protein) was 0.13 nM.
For `Cc1c2c(=O)n(-c3ccc(F)cc3)nc-2n(CC(=O)N(C)c2ccc(Cl)cc2)c2ccccc12`, the IC50 (Translocator protein) was 0.28 nM.
With `CCN(Cc1ccccc1)C(=O)Cn1c(=O)n(C)c2cnc(-c3ccccc3)nc21` the Time (Mus musculus [9]) was 137.3 s, the Time (Mus musculus [16]) was 110.8 s and the Time (Mus musculus [12]) was 162.3 s.
Compound `CN1C(=O)CN=C(c2ccccc2)c2cc(Cl)ccc21` [DIAZEPAM] has a Time (Mus musculus [16]) of 171.63 s.
